Reference: ChEMBL document CHEMBL1148040, “New lignans from Anogeissus acuminata with HIV-1 reverse transcriptase inhibitory activity” (J Nat Prod, 1994)
Converted amounts (≈) assume the structure as drawn.

Key:
[1] = target: T1, Human immunodeficiency virus type 1 reverse transcriptase (Human immunodeficiency virus 1, UniProt Q72547); assay: Inhibition of HIV1 reverse transcriptase
Summary of the method: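 HIV-1 RT inhibition was measured by a previously published method. Each value is the mean of three experiments, each run in duplicate. Test levels reached 250 µg/ml in the assay mixture.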

[2] = target: Human immunodeficiency virus type 1 reverse transcriptase (Human immunodeficiency virus 1) (UniProt Q72547); assay: Inhibition of HIV1 reverse transcriptase at 250 ug/ml
Summary of the method: (§1)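 HIV-1 reverse transcriptase inhibition, run by an assay procedure the authors described earlier. Each test concentration was run in duplicate in three separate experiments, and the reported value is the average of the three experiments.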

[3] = target: Human immunodeficiency virus type 1 reverse transcriptase (Human immunodeficiency virus 1) (UniProt Q72547); assay: Inhibition of HIV1 reverse transcriptase at 200 ug/ml; summary of the method: as §1
[4] = target: Human immunodeficiency virus type 1 reverse transcriptase (Human immunodeficiency virus 1) (UniProt Q72547); assay: Inhibition of HIV1 reverse transcriptase at 150 ug/ml; summary of the method: as §1
[5] = target: Human immunodeficiency virus type 1 reverse transcriptase (Human immunodeficiency virus 1) (UniProt Q72547); assay: Inhibition of HIV1 reverse transcriptase at 100 ug/ml; summary of the method: as §1
[6] = target: Human immunodeficiency virus type 1 reverse transcriptase (Human immunodeficiency virus 1) (UniProt Q72547); assay: Inhibition of HIV1 reverse transcriptase at 80 ug/ml; summary of the method: as §1
[7] = target: Human immunodeficiency virus type 1 reverse transcriptase (Human immunodeficiency virus 1) (UniProt Q72547); assay: Inhibition of HIV1 reverse transcriptase at 60 ug/ml; summary of the method: as §1
[8] = target: Human immunodeficiency virus type 1 reverse transcriptase (Human immunodeficiency virus 1) (UniProt Q72547); assay: Inhibition of HIV1 reverse transcriptase at 40 ug/ml; summary of the method: as §1
[9] = target: Human immunodeficiency virus type 1 reverse transcriptase (Human immunodeficiency virus 1) (UniProt Q72547); assay: Inhibition of HIV1 reverse transcriptase at 20 ug/ml; summary of the method: as §1
[10] = Cytotoxicity against human BC1 cells; type: functional; conditions: read-out: ED50 (the source's name)
HT-1080 = assay: Cytotoxicity against human HT1080 cells; type: functional; conditions: read-out: ED50 (the source's name)
Lu1 = assay: Cytotoxicity against human Lu1 cells; type: functional; conditions: read-out: ED50 (the source's name)
SK-MEL-2 = assay: Cytotoxicity against human SK-MEL-2 cells; type: functional; conditions: read-out: ED50 (the source's name)
[11] = Cytotoxicity against human Col1 cells; type: functional; conditions: read-out: ED50 (the source's name)
KB = assay: Cytotoxicity against human KB cells; type: functional; conditions: read-out: ED50 (the source's name)
[12] = Cytotoxicity against human KBV1 cells in presence of vinblastine; type: functional; conditions: KB-V1, read-out: ED50 (the source's name)
[13] = Cytotoxicity against human KBV1 cells in absence of vinblastine; type: functional; conditions: KB-V1, read-out: ED50 (the source's name)
P388 = assay: Cytotoxicity against mouse P388 cells; type: functional; conditions: read-out: ED50 (the source's name)
A-431 = assay: Cytotoxicity against human A431 cells; type: functional; conditions: read-out: ED50 (the source's name)
ZR-75-1 = assay: Cytotoxicity against human ZR-75-1 cells; type: functional; conditions: read-out: ED50 (the source's name)
[14] = Cytotoxicity against human U373 cells; type: functional, U-373MG ATCC; conditions: U373 MG, read-out: ED50 (the source's name)
[15] = Inhibition of HIV2 reverse transcriptase; design: species or system Human immunodeficiency virus 2
[16] = target: T1, Human immunodeficiency virus type 1 reverse transcriptase; assay: Inhibition of drug-resistant HIV1 reverse transcriptase
LNCaP = assay: Cytotoxicity against human LNCAP cells; type: functional; conditions: read-out: ED50 (the source's name)

Structure (SMILES) | IC50 [1] | inhibition [3] | inhibition [4] | inhibition [5] | inhibition [6] | inhibition [7] | inhibition [8] | EC50 [10] | EC50 (HT-1080) | EC50 (Lu1) | EC50 (SK-MEL-2) | EC50 [11] | EC50 (KB) | EC50 [12] | EC50 [13] | EC50 (P388) | EC50 (A-431) | EC50 (ZR-75-1) | EC50 [14] | EC50 (LNCaP) | other results
COc1cc(C[C@@H](CO)[C@H](CO)Cc2ccc(O)c(OC)c2)ccc1O [(+)-SECOISOLARICIRESINOL] | Not Active | – | – | – | – | – | – | – | – | – | – | – | – | – | – | – | – | – | – | – | –
C=C(Cc1ccc2c(c1)OCO2)C(=C)Cc1ccc(O)cc1O [ANOLIGNAN A] | – | 92.8% | 80.8% | 73.9% | 68.3% | 51.5% | 33.8% | 4.3 mg/L (≈ 13.9 µM) | 13.1 mg/L (≈ 42.2 µM) | 15.8 mg/L (≈ 50.9 µM) | 7.6 mg/L (≈ 24.5 µM) | 16.8 mg/L (≈ 54.1 µM) | > 20 mg/L | > 20 mg/L | > 20 mg/L | > 20 mg/L | > 20 mg/L | 6.1 mg/L (≈ 19.7 µM) | 13.5 mg/L (≈ 43.5 µM) | 10.8 mg/L (≈ 34.8 µM) | inhibition [2]: 97.4%; inhibition [9]: 4.1%; IC50 ([1]; read-out: IC50 (converted)): 195 µM; IC50 [15]: 156.9 mg/L (≈ 506 µM); IC50 [16]: 342 µM
C=C(Cc1ccc(O)cc1)C(=C)Cc1ccc(O)cc1 [ANOLIGNAN B] | – | 32.9% | 31.2% | 27.4% | 20.9% | 25.5% | 17.7% | 5.1 mg/L (≈ 19.1 µM) | 4.7 mg/L (≈ 17.6 µM) | 11.1 mg/L (≈ 41.7 µM) | 19 mg/L (≈ 71.3 µM) | 18 mg/L (≈ 67.6 µM) | > 20 mg/L | > 20 mg/L | > 20 mg/L | 1 mg/L (≈ 3.75 µM) | > 20 mg/L | > 20 mg/L | 5.7 mg/L (≈ 21.4 µM) | 8.7 mg/L (≈ 32.7 µM) | inhibition [9]: 10%; IC50 ([1]; read-out: IC50 (converted)): 4020 µM
C[C@@H]1[C@H](C)[C@H](c2ccc(O)cc2)O[C@@H]1c1ccc(O)cc1 [ANOLIGNAN C] | Not Active | – | – | – | – | – | – | > 20 mg/L | 13.1 mg/L (≈ 46.1 µM) | 15.8 mg/L (≈ 55.6 µM) | 7.6 mg/L (≈ 26.7 µM) | 16.8 mg/L (≈ 59.1 µM) | > 20 mg/L | > 20 mg/L | > 20 mg/L | > 20 mg/L | > 20 mg/L | 6.1 mg/L (≈ 21.5 µM) | 18.5 mg/L (≈ 65.1 µM) | 10.8 mg/L (≈ 38 µM) | –
